# Measured values reported in ChEMBL document CHEMBL4680084, “New β-Lactam Derivatives Modulate Cell Adhesion and Signaling Mediated by RGD-Binding and Leukocyte Integrins” (J Med Chem, 2016).
# Activity calls are given as the source filed them. No cut-off for these calls is given here.
# Assays:
# [1] = target: T1, Integrin alpha-IIb/beta-3 (Homo sapiens, UniProt P05106+P08514); assay: Inhibition of fibrinogen binding to alpha2bbeta3 isolated from human HEL cells incubated for 1 hr by […] competitive solid-phase binding assay
# Integrin alpha-5/beta-1 = Integrin alpha-5/beta-1 (Homo sapiens, UniProt P05556+P08648); assay: Inhibition of fibronectin binding to alpha5beta1 isolated from human K562 cells incubated for 1 hr by […] competitive solid-phase binding assay; format: tissue-based
# Outline: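 Plates coated overnight at 4 °C in carbonate buffer pH 9.6 with fibronectin 0.5 µg/mL (αvβ3, αvβ6, α5β1), fibrinogen 10 µg/mL (αIIbβ3, αvβ5) or ICAM-1 (αLβ2). Blocked 1 h in buffer containing Ca/Mg/Mn 1 mM each and 1% BSA. Purified integrin (3–10 µg/mL) incubated with compound (10⁻⁴–10⁻¹⁰ M) 1 h at room temperature. Bound integrin detected with primary antibody then AlexaFluor488 secondary, Ex485/Em535. Duplicate, at least three repeats.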
# SK-MEL-24 = assay: Toxicity in human SK-MEL-24 cells assessed as induction of cell necrosis and/or apoptosis incubated for 3 hrs by annexin V-PE and 7-AAD staining based by flow cytometry; conditions: sk-mel-24, 3 h
# Outline: (§1)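 After 3 h incubation, cells resuspended in complete medium and stained with annexin V-PE/7-AAD reagent for 20 min at room temperature in the dark. Flow cytometry sorted cells into viable, early apoptotic and late apoptotic/necrotic populations.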
# MCF7 = assay: Toxicity in human MCF7 cells assessed as induction of cell necrosis and/or apoptosis incubated for 3 hrs by annexin V-PE and 7-AAD staining based by flow cytometry; conditions: mcf7, 3 h; outline: as §1
# HT-29 = assay: Toxicity in human HT-29 cells assessed as induction of cell necrosis and/or apoptosis incubated for 3 hrs by annexin V-PE and 7-AAD staining based by flow cytometry; conditions: ht-29, 3 h; outline: as §1
# K562 = assay: Toxicity in human K562 cells assessed as induction of cell necrosis and/or apoptosis incubated for 3 hrs by annexin V-PE and 7-AAD staining based by flow cytometry; conditions: k562, 3 h; outline: as §1
# HEL = assay: Toxicity in human HEL cells assessed as induction of cell necrosis and/or apoptosis incubated for 3 hrs by annexin V-PE and 7-AAD staining based by flow cytometry; outline: as §1
# Integrin alpha-V/beta-5 [2] = target: T2, Integrin alpha-V/beta-5 (Homo sapiens, UniProt P06756+P18084); assay: Agonist activity at alphaVbeta5 in human MCF7 cells assessed as increase in cell adhesion to fibrinogen pre-incubated for 30 mins before fibrinogen and further incubated for 1 hr by nitrophenyl-N-acetyl-beta-D-glucosaminide substrate based chromogenic assay
# Outline: (§2)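 Compound or methanol vehicle pre-incubated with cells for 30 min at room temperature. Cells then plated on wells coated overnight at 4 °C with fibronectin 10 µg/mL (SK-MEL-24, K562, HT-29) or fibrinogen 10 µg/mL (MCF7, HEL). Seeding was 50,000 cells/well, or 100000 for HEL. Adhesion ran 1 h at room temperature. Wells washed with 1% BSA/PBS. Adherent cells read by hexosaminidase substrate, absorbance 405 nm. Quadruplicate, at least three repeats.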
# Integrin alpha-V/beta-6 [3] = target: T3, Integrin alpha-V/beta-6 (Homo sapiens, UniProt P06756+P18564); assay: Agonist activity at alphaVbeta6 in human HT-29 cells assessed as increase in cell adhesion to fibronectin pre-incubated for 30 mins before fibronectin and further incubated for 1 hr by nitrophenyl-N-acetyl-beta-D-glucosaminide substrate based chromogenic assay; outline: as §2
# Integrin alpha-4/beta-1 [4] = target: T4, Integrin alpha-4/beta-1 (Homo sapiens, UniProt P05556+P13612); assay: Agonist activity at alpha4beta1 in human Jurkat E6.1 cells assessed as increase in cell adhesion to VCAM1 pre-incubated for 30 mins before VCAM1 and further incubated for 30 mins by […]; format: cell-based
# Outline: (§3)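 Jurkat E6.1 cells labelled with CellTracker green CMFDA (12.5 µM, 30 min, 37 °C), washed, then pre-incubated 30 min at 37 °C with compound or methanol. Plated at 500,000/well on VCAM-1 (α4β1) or ICAM-1 (αLβ2) coated wells (5 µg/mL) for 30 min at 37 °C. Cells lysed in 0.5% Triton X-100; fluorescence read Ex485/Em535. Quadruplicate, at least three repeats.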
# [5] = target: T1, Integrin alpha-IIb/beta-3; assay: Agonist activity at alpha2bbeta3 in human HEL cells assessed as increase in cell adhesion to fibrinogen pre-incubated for 30 mins before fibrinogen and further incubated for 1 hr by nitrophenyl-N-acetyl-beta-D-glucosaminide substrate based chromogenic assay
# Outline: as §2, with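 “BSA/PBS.” for “BSA/PBS. Adherent cells read by hexosaminidase substrate, absorbance 405 nm.”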
# [6] = target: T1, Integrin alpha-IIb/beta-3; assay: Antagonist activity at alpha2bbeta3 in human HEL cells assessed as reduction in cell adhesion to fibrinogen pre-incubated for 30 mins before fibrinogen and further incubated for 1 hr by nitrophenyl-N-acetyl-beta-D-glucosaminide substrate based chromogenic assay
# Outline: as §2, with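 “BSA/PBS.” for “BSA/PBS. Adherent cells read by hexosaminidase substrate, absorbance 405 nm.”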
# Integrin alpha-4/beta-1 [7] = target: T4, Integrin alpha-4/beta-1; assay: Antagonist activity at alpha4beta1 in human Jurkat E6.1 cells assessed as reduction in cell adhesion to VCAM1 pre-incubated for 30 mins before VCAM1 and further incubated for 30 mins by […]; format: cell-based
# [8] = target: Integrin alpha-L/beta-2 (LFA-1) (Homo sapiens, UniProt P05107+P20701); assay: Antagonist activity at alphaLbeta2 in human Jurkat E6.1 cells assessed as reduction in cell adhesion to ICAM1 pre-incubated for 30 mins before ICAM1 and further incubated for 30 mins by […]; format: cell-based; outline: as §3
# Integrin alpha-V/beta-3 [9] = target: T5, Integrin alpha-V/beta-3 (Homo sapiens, UniProt P05106+P06756); assay: Inhibition of fibronectin binding to human recombinant alphaVbeta3 expressed in HEK293 cells incubated for 1 hr by […] competitive solid-phase binding assay; format: cell-based
# Integrin alpha-V/beta-5 [10] = target: T2, Integrin alpha-V/beta-5; assay: Inhibition of fibrinogen binding to alphaVbeta5 isolated form human mCf7 cells incubated for 1 hr by […] competitive solid-phase binding assay
# Integrin alpha-V/beta-6 [11] = target: T3, Integrin alpha-V/beta-6; assay: Inhibition of fibronectin binding to alphaVbeta6 isolated form human HT-29 cells incubated for 1 hr by […] competitive solid-phase binding assay; format: tissue-based
# Integrin alpha-4/beta-1 [12] = target: T4, Integrin alpha-4/beta-1; assay: Inhibition of fibronectin binding to […] isolated from human Jurkat E6.1 cells incubated for 1 hr by scintillation-proximity assay based competitive solid-phase binding assay; format: tissue-based
# Integrin alpha-V/beta-3 [13] = target: T5, Integrin alpha-V/beta-3; assay: Agonist activity at alphaVbeta3 in human SK-MEL-24 cells assessed as increase in cell adhesion to fibronectin at 2 to 10 ug/ml pre-incubated for 30 mins and further incubated for 1 hr by nitrophenyl-N-acetyl-beta-D-glucosaminide substrate based chromogenic assay; conditions: filed as agonist, dose 2-10 µg/ml, time 90.0 min
# Integrin alpha-V/beta-3 [14] = target: T5, Integrin alpha-V/beta-3; assay: (§4) Agonist activity at alphaVbeta3 in human SK-MEL-24 cells assessed as increase in cell adhesion to fibronectin at 10 ug/ml pre-incubated for 30 mins and further incubated for 1 hr in presence of in presence of integrin antagonist c(-RGDfV) by nitrophenyl-N-acetyl-beta-D-glucosaminide substrate based chromogenic assay; conditions: dose 10.0 µg/ml, time 90.0 min
# Integrin alpha-V/beta-3 [15] = target: T5, Integrin alpha-V/beta-3; assay: as §4, with “of neutralizing antibody against the alphaV” for “of in presence of”, “integrin subunit” for “integrin antagonist c(-RGDfV)”; conditions: dose 10.0 µg/ml, time 90.0 min
smiles,measurement,setting,value
NCc1ccc(NC(=O)N2C(=O)CC2CC(=O)O)cc1.O=C(O)C(F)(F)F (stereo unspecified),IC50,[1],> 1000 nM
same,IC50,Integrin alpha-5/beta-1,5.5 nM
same,Activity,SK-MEL-24,Non-Toxic
same,Activity,MCF7,Non-Toxic
same,Activity,HT-29,Non-Toxic
same,Activity,K562,Non-Toxic
same,Activity,HEL,Non-Toxic
same,EC50,Integrin alpha-V/beta-5 [2],5.09 nM
same,EC50,Integrin alpha-V/beta-6 [3],167 nM
same,EC50,Integrin alpha-4/beta-1 [4],> 5000 nM
same,EC50,[5],> 5000 nM
same,IC50,[6],> 5000 nM
same,IC50,Integrin alpha-4/beta-1 [7],> 5000 nM
same,IC50,[8],2410 nM
same,IC50,Integrin alpha-V/beta-3 [9],5.6 nM
same,IC50,Integrin alpha-V/beta-5 [10],3.8 nM
same,IC50,Integrin alpha-V/beta-6 [11],80.5 nM
same,IC50,Integrin alpha-4/beta-1 [12],> 1000 nM
same,Activity,Integrin alpha-V/beta-3 [13],Dose-dependent effect
same,Activity,Integrin alpha-V/beta-3 [14],inactive
same,Activity,Integrin alpha-V/beta-3 [15],inactive
